Laboratory results from ChEMBL document CHEMBL3525985, “Regiospecificity and stereospecificity of human UDP-glucuronosyltransferases in the glucuronidation of estriol, 16-epiestriol, 17-epiestriol, and 13-epiestradiol” (Drug Metab Dispos, 2013).
Blank lines part the entries; values can stand above or below the molecule they belong to.

Experiments:
Type in all cases: ADME
[1] = target: T1, UDP-glucuronosyltransferase 1A1 (Homo sapiens, UniProt P22309); test: Drug metabolism assessed as recombinant human C-terminal His-tagged UGT1A1-mediated 17-epiestriol-3-glucuronide formation at 200 uM after 15 to 60 mins by HPLC analysis in presence of UDPGA; details: recombinant enzyme
T1 sequence (P22309 whole entry): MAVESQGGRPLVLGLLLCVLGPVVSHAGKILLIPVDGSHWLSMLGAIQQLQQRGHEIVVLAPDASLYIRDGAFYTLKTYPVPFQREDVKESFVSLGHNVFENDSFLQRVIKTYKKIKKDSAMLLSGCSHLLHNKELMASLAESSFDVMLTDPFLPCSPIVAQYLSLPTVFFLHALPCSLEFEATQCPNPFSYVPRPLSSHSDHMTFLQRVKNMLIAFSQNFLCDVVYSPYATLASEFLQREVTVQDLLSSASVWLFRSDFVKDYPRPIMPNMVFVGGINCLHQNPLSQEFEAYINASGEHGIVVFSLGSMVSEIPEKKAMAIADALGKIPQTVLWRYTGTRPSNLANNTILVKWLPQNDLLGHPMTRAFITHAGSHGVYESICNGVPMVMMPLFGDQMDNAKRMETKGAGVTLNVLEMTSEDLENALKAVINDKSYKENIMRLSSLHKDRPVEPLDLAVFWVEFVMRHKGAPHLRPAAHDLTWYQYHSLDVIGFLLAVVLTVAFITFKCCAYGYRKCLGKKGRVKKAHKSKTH
How it was run: (§1)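 Screening at a single substrate concentration of 200 μM, in triplicate. The reaction used 5 or 50 µg of UGT-enriched insect cell membranes in 50 mM phosphate pH 7.4 with 10 mM MgCl₂ and 5 mM UDPGA, 10% final DMSO. Incubation was 15–60 min at 37°C. Perchloric acid stopped the reaction and supernatants were analysed by HPLC. Controls lacked UDPGA. Rates were normalized to relative UGT expression level.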

Liver microsome = test: Drug metabolism in human liver microsomes assessed as 17-epiestriol-17-glucuronide formation after 15 to 60 mins by Michaelis-Menten equation analysis in presence of UDPGA
How it was run: (§2)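 Pooled human liver microsomes (30 donors), 0.5 or 10 µg, with alamethicin at 5% of total protein. Incubated with 50 mM phosphate pH 7.4, 10 mM MgCl₂, 5 mM UDPGA and 10% DMSO for 15–60 min at 37°C. Each glucuronide regioisomer quantified by HPLC, in triplicate, with substrate consumption at or below 10%.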

[2] = Drug metabolism in human intestine microsomes assessed as 17-epiestriol-3-glucuronide formation after 15 to 60 mins by Michaelis-Menten equation analysis in presence of UDPGA
How it was run: as §2, with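 “intestine” for “liver”, “(6” for “(30”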

[3] = Drug metabolism in human intestine microsomes assessed as 17-epiestriol-16-glucuronide formation after 15 to 60 mins by Michaelis-Menten equation analysis in presence of UDPGA
How it was run: as §2, with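 “intestine” for “liver”, “(6” for “(30”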

[4] = target: T2, UDP-glucuronosyltransferase 2B4 (Homo sapiens, UniProt P06133); test: Drug metabolism assessed as recombinant human C-terminal His-tagged UGT2B4-mediated 13-epiestradiol-17-glucuronide formation at 200 uM after 15 to 60 mins by HPLC analysis in presence of UDPGA; details: recombinant enzyme; how it was run: as §1
T2 sequence (P06133 whole entry): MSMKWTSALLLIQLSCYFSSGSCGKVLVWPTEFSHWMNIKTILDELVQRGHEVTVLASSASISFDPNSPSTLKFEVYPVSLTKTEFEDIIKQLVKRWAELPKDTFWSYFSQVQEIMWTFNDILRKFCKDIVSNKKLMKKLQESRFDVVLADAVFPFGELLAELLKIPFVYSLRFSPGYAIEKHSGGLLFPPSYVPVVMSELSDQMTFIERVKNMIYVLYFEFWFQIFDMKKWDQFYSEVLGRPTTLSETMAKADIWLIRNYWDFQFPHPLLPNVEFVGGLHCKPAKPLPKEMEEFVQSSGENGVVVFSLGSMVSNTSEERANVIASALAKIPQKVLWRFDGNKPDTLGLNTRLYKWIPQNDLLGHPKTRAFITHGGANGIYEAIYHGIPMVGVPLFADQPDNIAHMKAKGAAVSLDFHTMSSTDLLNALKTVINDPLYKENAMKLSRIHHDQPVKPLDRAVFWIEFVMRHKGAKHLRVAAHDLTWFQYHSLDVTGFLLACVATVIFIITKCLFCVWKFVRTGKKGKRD

[5] = Drug metabolism in human intestine microsomes assessed as 16-epiestriol-3-glucuronide formation after 15 to 60 mins by Michaelis-Menten equation analysis in presence of UDPGA
How it was run: as §2, with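 “intestine” for “liver”, “(6” for “(30”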

[6] = Drug metabolism in human intestine microsomes assessed as 16-epiestriol-16-glucuronide formation after 15 to 60 mins by Michaelis-Menten equation analysis in presence of UDPGA
How it was run: as §2, with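 “intestine” for “liver”, “(6” for “(30”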

[7] = target: UDP-glucuronosyltransferase 1A10 (Homo sapiens, UniProt Q9HAW8, F93G); test: Drug metabolism assessed as human UGT1A10 F93G mutant-mediated estradiol-3-glucuronide formation at 200 uM after 15 to 60 mins by HPLC analysis in presence of UDPGA; how it was run: as §1
[8] = target: T3, UDP-glucuronosyltransferase 1A4 (Homo sapiens, UniProt P22310); test: Drug metabolism assessed as recombinant human C-terminal His-tagged UGT1A4-mediated estriol-16-glucuronide formation after 15 to 60 mins by Michaelis-Menten equation analysis in presence of UDPGA; details: recombinant enzyme
T3 sequence (P22310 whole entry): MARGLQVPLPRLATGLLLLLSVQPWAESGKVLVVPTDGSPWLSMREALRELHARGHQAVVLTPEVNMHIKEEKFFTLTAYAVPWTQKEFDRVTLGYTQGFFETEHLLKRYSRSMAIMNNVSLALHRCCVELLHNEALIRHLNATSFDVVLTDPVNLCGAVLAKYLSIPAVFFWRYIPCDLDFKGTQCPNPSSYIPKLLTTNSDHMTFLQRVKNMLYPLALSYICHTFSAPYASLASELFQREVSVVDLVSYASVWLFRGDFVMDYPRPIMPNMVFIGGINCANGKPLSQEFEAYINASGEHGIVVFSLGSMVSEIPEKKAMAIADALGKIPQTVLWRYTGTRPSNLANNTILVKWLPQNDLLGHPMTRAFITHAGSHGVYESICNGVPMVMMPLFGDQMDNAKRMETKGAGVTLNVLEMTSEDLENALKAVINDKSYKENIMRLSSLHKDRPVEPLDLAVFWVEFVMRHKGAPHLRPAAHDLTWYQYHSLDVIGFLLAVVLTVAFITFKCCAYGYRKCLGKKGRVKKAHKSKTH

[9] = Drug metabolism in human intestine microsomes assessed as estriol-3-glucuronide formation after 15 to 60 mins by Michaelis-Menten equation analysis in presence of UDPGA
How it was run: as §2, with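 “intestine” for “liver”, “(6” for “(30”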

Chain of UDP-glucuronosyltransferase 1A10 (Q9HAW8 26-530 F93G limits assumed): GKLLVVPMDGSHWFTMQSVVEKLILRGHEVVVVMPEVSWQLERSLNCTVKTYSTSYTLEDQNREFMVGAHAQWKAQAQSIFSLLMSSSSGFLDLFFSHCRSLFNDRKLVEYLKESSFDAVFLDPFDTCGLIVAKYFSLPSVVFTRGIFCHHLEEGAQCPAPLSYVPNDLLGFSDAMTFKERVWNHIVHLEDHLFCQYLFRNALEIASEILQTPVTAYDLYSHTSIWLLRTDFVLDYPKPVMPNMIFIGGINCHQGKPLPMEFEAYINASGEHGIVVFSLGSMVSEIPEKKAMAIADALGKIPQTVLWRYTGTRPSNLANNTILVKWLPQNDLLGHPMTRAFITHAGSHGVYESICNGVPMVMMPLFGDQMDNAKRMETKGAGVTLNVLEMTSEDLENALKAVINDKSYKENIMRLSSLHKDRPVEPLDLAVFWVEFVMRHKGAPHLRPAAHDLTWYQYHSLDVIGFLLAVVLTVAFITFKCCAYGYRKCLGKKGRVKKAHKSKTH

Compound: C[C@]12CC[C@@H]3c4ccc(O)cc4CC[C@H]3[C@@H]1C[C@@H](O)[C@H]2O
- Drug metabolism [1]: metabolite_detected
- Km (Liver microsome): 21 µM
- Vmax (Liver microsome): 5425 pmol/min/mg
- Km [2]: 251 µM
- Vmax [2]: 1239 pmol/min/mg
- Km [3]: 820 µM
- Vmax [3]: 266 pmol/min/mg

Compound: C[C@@]12CC[C@@H]3c4ccc(O)cc4CC[C@H]3[C@@H]1CC[C@@H]2O
- Drug metabolism [4]: metabolite_detected

Compound: C[C@]12CC[C@@H]3c4ccc(O)cc4CC[C@H]3[C@@H]1CC[C@@H]2O [ESTRADIOL]
- Drug metabolism [7]: metabolite_detected

Results, then the molecule that gave them:

- Km [5]: 50 µM
- Vmax [5]: 4111 pmol/min/mg
- Km [6]: 43 µM
- Vmax [6]: 1480 pmol/min/mg
Compound: C[C@]12CC[C@@H]3c4ccc(O)cc4CC[C@H]3[C@@H]1C[C@H](O)[C@@H]2O [EPIESTRIOL]

- Drug metabolism [8]: 4 pmol/min/mg
- Km [9]: 75 µM
- Vmax [9]: 839 pmol/min/mg
Compound: C[C@]12CC[C@@H]3c4ccc(O)cc4CC[C@H]3[C@@H]1C[C@@H](O)[C@@H]2O [ESTRIOL]
